Results as given in ChEMBL document CHEMBL4680079, “Discovery of a Quinoline-4-carboxamide Derivative with a Novel Mechanism of Action, Multistage Antimalarial Activity, and Potent in Vivo Efficacy” (J Med Chem, 2016).
pEC50, pIC50: −log10 of the molar value. Active and inactive are the calls of the source. The calls are words filed in the database; no cut-off is given here.

Key:
[1] = system: Plasmodium falciparum; test: Antiplasmodial activity against drug resistant Plasmodium falciparum […] [3H]hypoxanthine incorporation assay; assay type: functional, organism-based
Outline: (§1)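 Strains (K1, W2, 7G8, TM90C2A, D6, V1/S resistant; NF54 sensitive) cultured by the Trager and Jensen method; EC50 determined in vitro from [3H]hypoxanthine incorporation.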

[2] = system: Plasmodium falciparum; test: Antiplasmodial activity against late stage (IV/V) Plasmodium falciparum NF54 gametocytes transfected with GFP-LUC assessed as growth inhibition incubated for 72 hrs by mitotracker Red-CMXROS dye based fluorescence microscopic analysis; assay type: functional, organism-based; details: NF54, 72 h
Outline: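 NF54 pfs16-LUC-GFP stage IV–V gametocytes (10% parasitaemia, 0.1% haematocrit) exposed to compound in 0.4% DMSO, three concentrations per log, for 72 h at 37°C under 5% CO2/5% O2/90% N2. MitoTracker Red CM-H2Xros then added for 16 h and viable gametocytes counted by imaging.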

[3] = system: MRC5; test: Antiproliferative activity against human MRC5 cells assessed as reduction in cell viability after 68 hrs by resazurin dye based fluorescence assay; details: MRC5, 68 h
Outline: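 MRC-5 fibroblasts plated overnight as monolayers, exposed to compound pre-diluted in MEM for 68 h. Resazurin then added (final 50 μM) for 3 h, fluorescence read at ex 528/em 590 nm. Signal converted to % inhibition against high- and no-inhibition controls. Plates accepted at Z' > 0.5.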

[4] = Intrinsic clearance in Sprague-Dawley rat liver microsomes at 0.5 uM in presence of NADPH incubated upto 30 mins by UPLC-MS/MS analysis; assay type: ADME, Microsome; details: 0.5 h
Outline: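 Compound at 0.5 μM incubated with female CD1 mouse, male Sprague-Dawley rat or pooled human liver microsomes (0.5 mg/mL, 50 mM potassium phosphate, pH 7.4). Reaction started with excess NADPH. Samples taken at 0-30 min, quenched in acetonitrile, analysed by UPLC-MS/MS. Verapamil used as control, single time course.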

[5] = biological target: Voltage-gated inwardly rectifying potassium channel KCNH2 (Homo sapiens, UniProt Q12809); test: Inhibition of human ERG by IonWorks patch-clamp electrophysiology method
Outline: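 hERG K⁺ channel inhibition measured by IonWorks patch-clamp electrophysiology. Eight-point concentration-response curves made from 3-fold serial dilutions down from the maximum final assay concentration. Each curve generated on 2 occasions.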

[6] = system: Plasmodium berghei; test: Antiplasmodial activity against Plasmodium berghei ANKA infected in NMRI mouse assessed as survival days at 30 mg/kg, po QD for 4 days; assay type: functional; details: time 4 day
[7] = system: Plasmodium berghei; test: Antiplasmodial activity against Plasmodium berghei ANKA infected in NMRI mouse assessed as survival days at 10 mg/kg, po QD for 4 days; assay type: functional; details: time 4 day
[8] = system: Plasmodium berghei; test: Antiplasmodial activity against Plasmodium berghei ANKA infected in NMRI mouse assessed as cure rate at 10 mg/kg, po QD for 4 days; assay type: functional, organism-based; details: time 4.0 day
Outline: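 Female NMRI mice (n=3 per group, randomized, not blinded) infected with GFP-transfected P. berghei ANKA. Oral dosing once daily for 4 days in 10% DMSO/40% PEG400/50% water or HPMC suspension vehicle. Parasitaemia measured by flow cytometry on blood collected 96 h after infection. Mice watched for toxicity over 4 h post-dose each day.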

[9] = system: Plasmodium berghei; test: Antiplasmodial activity against Plasmodium berghei ANKA infected in NMRI mouse assessed as survival days at 3 mg/kg, po QD for 4 days; assay type: functional; details: time 4 day
[10] = system: Plasmodium berghei; test: Antiplasmodial activity against Plasmodium berghei ANKA infected in NMRI mouse assessed as survival days at 1 mg/kg, po QD for 4 days; assay type: functional; details: time 4 day
[11] = system: Plasmodium falciparum; test: Antiplasmodial activity against drug resistant Plasmodium falciparum D6 by [3H]hypoxanthine incorporation assay; assay type: functional, organism-based; outline: as §1
[12] = system: Plasmodium falciparum; test: Antiplasmodial activity against drug resistant Plasmodium falciparum V1/S by [3H]hypoxanthine incorporation assay; assay type: functional, organism-based; outline: as §1
[13] = Blood clearance in NMRI mouse at 1 mg/kg, iv administered as bolus dose by UPLC-MS/MS analysis; assay type: ADME, organism-based
[14] = Volume of distribution at steady state in NMRI mouse at 1 mg/kg, iv administered as bolus dose by UPLC-MS/MS analysis; assay type: ADME, organism-based; details: in vivo
[15] = AUC in NMRI mouse at 3 mg/kg, po administered as gavage by UPLC-MS/MS analysis; assay type: ADME, organism-based; set-up: dose 3 mg/kg; details: in vivo
[16] = Tmax in NMRI mouse at 3 mg/kg, po administered as gavage by UPLC-MS/MS analysis; assay type: ADME, organism-based; details: in vivo
[17] = Cmax in Sprague-Dawley rat at 5 mg/kg, po administered via gavage by UPLC-MS/MS analysis; assay type: ADME, organism-based; set-up: route oral, dose 5 mg/kg; details: in vivo
Outline: (§2)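 Male Sprague Dawley rats (n=3) gavaged with a solution at 5 mg free base/kg (10 mL/kg; 0.5% w/v HPMC, 0.4% v/v Tween 80, 0.5% v/v benzyl alcohol). Blood sampled at 5, 15, 30 min and 1, 2, 4, 6, 8, 24, 30, 48 h, diluted with two volumes water, analysed by UPLC-MS/MS.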

[18] = Tmax in Sprague-Dawley rat at 5 mg/kg, po administered via gavage by UPLC-MS/MS analysis; assay type: ADME, organism-based; details: in vivo; outline: as §2

Voltage-gated inwardly rectifying potassium channel KCNH2, sequence (Q12809 whole entry): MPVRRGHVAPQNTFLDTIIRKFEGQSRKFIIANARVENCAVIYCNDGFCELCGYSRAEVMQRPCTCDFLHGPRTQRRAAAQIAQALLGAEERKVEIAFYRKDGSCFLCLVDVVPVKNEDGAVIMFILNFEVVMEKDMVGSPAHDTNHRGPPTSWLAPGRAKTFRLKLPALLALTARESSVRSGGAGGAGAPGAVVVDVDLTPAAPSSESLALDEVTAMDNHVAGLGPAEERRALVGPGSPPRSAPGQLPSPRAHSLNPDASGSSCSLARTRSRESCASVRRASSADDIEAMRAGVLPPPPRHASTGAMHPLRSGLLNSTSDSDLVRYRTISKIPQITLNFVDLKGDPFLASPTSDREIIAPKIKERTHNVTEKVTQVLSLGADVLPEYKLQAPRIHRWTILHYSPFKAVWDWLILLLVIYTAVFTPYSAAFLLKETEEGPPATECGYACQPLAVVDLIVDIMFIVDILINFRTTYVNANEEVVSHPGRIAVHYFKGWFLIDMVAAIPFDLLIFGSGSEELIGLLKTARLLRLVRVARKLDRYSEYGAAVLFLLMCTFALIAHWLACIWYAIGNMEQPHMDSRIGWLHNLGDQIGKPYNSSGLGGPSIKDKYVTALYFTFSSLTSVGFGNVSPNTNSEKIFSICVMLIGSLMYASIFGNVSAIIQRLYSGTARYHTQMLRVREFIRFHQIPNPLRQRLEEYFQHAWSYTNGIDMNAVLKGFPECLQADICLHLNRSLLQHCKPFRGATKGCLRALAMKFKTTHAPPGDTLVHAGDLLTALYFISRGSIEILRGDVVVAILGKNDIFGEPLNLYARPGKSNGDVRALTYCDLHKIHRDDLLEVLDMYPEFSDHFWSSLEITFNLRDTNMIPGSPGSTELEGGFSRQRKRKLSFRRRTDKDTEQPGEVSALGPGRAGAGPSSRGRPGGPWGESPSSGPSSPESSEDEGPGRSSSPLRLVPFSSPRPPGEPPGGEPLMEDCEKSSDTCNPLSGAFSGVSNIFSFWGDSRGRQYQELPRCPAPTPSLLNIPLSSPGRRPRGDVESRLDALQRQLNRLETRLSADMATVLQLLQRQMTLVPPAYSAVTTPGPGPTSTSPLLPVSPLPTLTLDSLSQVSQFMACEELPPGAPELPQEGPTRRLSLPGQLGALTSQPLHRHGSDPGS

O=C(NCCN1CCCC1)c1cc(-c2ccc(CN3CCOCC3)cc2)nc2ccc(F)cc12 [CABAMIQUINE]
pEC50 [1]: 9.52 | pEC50 [2]: 7.62 | pEC50 [3]: 4.62 | CLH [4]: <= 0.8 ml/min/g | pIC50 [5]: 4.80 | Survival [6]: >30 days | Survival [7]: >30 days | Activity [8]: Active | Survival [9]: 25 days | Survival [10]: 14 days | pEC50 [11]: 9.40 | pEC50 [12]: 9.15 | clearance [13]: 12 mL/min/kg | Vdss [14]: 15 L/kg | AUC [15]: 2990 ng·h/mL | Tmax [16]: 1 h | Cmax [17]: 180 ng/mL | Tmax [18]: 4 h
